Experimental data gathered from unrelated publications.
Compare with care: the assays were run in different laboratories.
Cell line: A549
Effect on: cell growth or viability

CSc1ccc(CNc2ccc(C(=O)O)cc2)cc1
IC50 (resazurin; 72 h): > 100 µM

COc1cc([C@@H]2c3cc4c(cc3[C@@H](O[C@@H]3O[C@@H]5CO[C@@H](C)O[C@H]5[C@H](O)[C@H]3O)[C@H]3COC(=O)[C@H]23)OCO4)cc(OC)c1O
IC50 (SRB; 72 h): 0.3 µM

C[C@@H]1C[C@H]2[C@@H]3CCC4=CC(=O)C=C[C@]4(C)[C@@]3(F)[C@@H](O)C[C@]2(C)[C@@]1(O)C(=O)CO
IC50 (MTT; 48 h): 348 µM

NS(=O)(=O)c1ccc(-n2nc(-c3nnc(S)o3)cc2-c2ccccc2)cc1
IC50 (fluorescence; 48 h): 26.9 µM

Cc1cccc(NC(=O)Cn2cc(COc3ncnc4[nH]cnc34)nn2)c1
IC50 (MTT): > 100 µM

COC(=O)c1cc(C(C)=NNc2nc(-c3ccc(C)cc3)cs2)ccc1O
IC50 (MTT; 96 h): 9.61 µM

OC1CCN(c2ccc(/C=N/NC(=S)Nc3ccccc3)cc2)CC1
IC50 (MTT; 24 h): 3.77 µM

CCCCC(=O)Nc1ccc(-c2ccc3ncn(CC4CCC4)c(=O)c3c2)cn1
IC50 (CCK-8; 72 h): 0.32 µM

Cc1ccc(NC(=O)Nc2nc3cc(-c4ccc5ncn(Cc6ccccc6)c(=O)c5c4)ccc3s2)cc1
IC50 (MTT; 72 h): 7.61 µM

CN(C)C(=O)Nc1nc2ccc(Br)cc2c(=O)n1-c1ccccc1
IC50 (MTT; 48 h): 31.1 µM

CCCCC(=O)Nc1ccc(-c2ccc3ncn(CCC)c(=O)c3c2)cn1
IC50 (CCK-8; 72 h): 0.11 µM

O=C(Nc1ccc(F)cc1)Nc1nc2cc(-c3ccc4ncn(CC5CC5)c(=O)c4c3)ccc2s1
IC50 (MTT; 72 h): 2.48 µM

CC#CCn1cnc2ccc(-c3ccc(NC(=O)CCCC)nc3)cc2c1=O
IC50 (CCK-8; 72 h): > 10 µM

C#Cc1cccc(Nc2ncnc3cc(OCCOC)c(OCCOC)cc23)c1
IC50 (MTT; 48 h): 17.3 µM

CCCn1cnc2ccc(-c3ccc(N4CCCCCC4=O)nc3)cc2c1=O
IC50 (CCK-8; 72 h): > 10 µM

O=C(Nc1ccc(Cl)cc1)Nc1nc2cc(-c3ccc4ncn(Cc5ccccc5)c(=O)c4c3)ccc2s1
IC50 (MTT; 72 h): > 20 µM

CCCCC(=O)Nc1ccc(-c2ccc3ncn(CCCF)c(=O)c3c2)cn1
IC50 (CCK-8; 72 h): 1.79 µM

CC1CCC(C(C)C)C(OC2=C(Cl)C(=O)c3ccccc3C2=O)C1 (centres unmarked)
IC50 (MTT; 24 h): > 50 µg/mL

C/C(=N\C1CCCCC1/N=C(\C)c1c(O)c2ccccc2oc1=O)c1c(O)c2ccccc2oc1=O (centres unmarked)
IC50 (MTT; 48 h): 6.56 µM

CN(C)CCn1cnc2ccc(-c3ccc4sc(NC(=O)Nc5ccc(F)cc5)nc4c3)cc2c1=O
IC50 (MTT; 72 h): 0.98 µM

CN(C)c1ccc(Nc2nc(-c3ccncc3)nc3c2CC(N)CC3)cc1 (centres unmarked)
IC50 (MTT): 17.1 µM

CCCCC(=O)Nc1ccc(-c2ccc3ncn(CCC(C)C)c(=O)c3c2)cn1
IC50 (CCK-8; 72 h): 0.45 µM

CC(C)[C@@H]1NC(=O)[C@@H](CCCNC(=N)N)NC(=O)[C@H]([C@@H](C)O)NC(=O)[C@@H](CCCN)NC(=O)[C@H](Cc2ccccc2)NC(=O)[C@@H](Cc2ccc(O)cc2)NC1=O
IC50 (ATP luminescence): > 100 µM
